Experimental data collected from several papers.
Compare with care: the assays were run in different laboratories. ≈ marks a conversion by molar mass, not a printed value.

| Compound | organism | assay | system | conditions | endpoint | value |
| --- | --- | --- | --- | --- | --- | --- |
| CNC(=S)NN=Cc1ccc([N+](=O)[O-])cc1 | Leishmania major | parasite growth | J774.A1 | 72 h, intracellular, amastigote | IC50 | 177 µM |
| CC[C@H]1OC(=O)[C@H](C)[C@@H](O[C@H]2C[C@@](C)(OC)[C@@H](O)[C@H](C)O2)[C@H](C)[C@@H](O[C@@H]2O[C@H](C)C[C@H](N(C)C)[C@H]2O)[C@](C)(O)C[C@@H](C)/C(=N\OCOCCOC)[C@H](C)[C@@H](O)[C@]1(C)O | Enterococcus faecalis | microbial growth, agar dilution | ATCC29212 |  | MIC | 128 µg/mL |
| COc1ccc(Nc2cnnc3ccc(-c4ccc(N5CCN(C)CC5)cc4)cc23)nc1 | Leishmania major | parasite growth |  | intracellular, amastigote | EC50 | > 23 µM |
| CC(=O)N1CCN(c2ccc(OCC3COC(Cn4ccnc4)(c4ccc(Cl)cc4Cl)O3)cc2)CC1 (stereo not shown) | Aspergillus glaucus | microbial growth, broth dilution |  | 48 h | MIC | 7.8 µg/mL |
| CC(=O)NC[C@H]1CN(c2ccc(N3CCOCC3)c(F)c2)C(=O)O1 | Enterococcus faecalis | microbial growth, agar dilution | ATCC29212 |  | MIC | 2 µg/mL |
| CCCCCCCCCCCC[N+](C)(C)Cc1ccccc1 | Enterococcus faecalis | microbial growth |  |  | MIC | 63 µM |
| COc1ccc(C=NNC(=S)Nc2cccnc2)cc1 | Leishmania major | parasite growth | J774.A1 | 72 h, intracellular, amastigote | IC50 | 892 µM |
| C/C(=N\C(=N)/N=C(\C)c1c(O)c2ccccc2oc1=O)c1c(O)c2ccccc2oc1=O | Aspergillus glaucus | microbial growth, broth dilution |  | 48 h | MIC | 125 µg/mL |
| COc1ccc(Nc2cnnc3ccc(-c4ccc(N5CCN(C)CC5)cc4)cc23)cc1Cl | Leishmania major | parasite growth |  | intracellular, amastigote | EC50 | > 22 µM |
| S=C(NN=Cc1ccc(Br)cc1)Nc1cccnc1 | Leishmania major | parasite growth | J774.A1 | 72 h, intracellular, amastigote | IC50 | 627 µM |
| CN1CCN(c2ncc(-c3ccc4c(Nc5ncccn5)cnnc4c3)cn2)CC1 | Leishmania major | parasite growth |  | intracellular, amastigote | EC50 | > 25 µM |
| COc1c(N2C[C@@H]3CCCN[C@@H]3C2)c(F)cc2c(=O)c(C(=O)O)cn(C3CC3)c12 | Enterococcus faecalis | microbial growth, agar dilution | ATCC29212 |  | MIC | 8 µg/mL |
| Cc1ccc(Nc2cnnc3cc(-c4cnc(N5CCCN(C)CC5)nc4)ccc23)cn1 | Leishmania major | parasite growth |  | intracellular, amastigote | EC50 | > 23 µM |
| CNC(=S)NN=Cc1ccc(F)cc1 | Leishmania major | parasite growth | J774.A1 | 72 h, intracellular, amastigote | IC50 | 319 µM |
| C=C[C@]1(C)C[C@@H](OC(=O)CS[C@@H]2C[C@H]3CC[C@@H](C2)N3C)[C@]2(C)[C@H](C)CC[C@]3(CCC(=O)[C@H]32)[C@@H](C)[C@@H]1O | Enterococcus faecalis | microbial growth |  | clinical isolate | MIC90 | > 128 µg/mL |
| CN1CCN(c2ccc(-c3ccc4nncc(Nc5cnccn5)c4c3)cc2)CC1 | Leishmania major | parasite growth |  | intracellular, amastigote | EC50 | > 13 µM |

| Compound | organism | assay | system | conditions | endpoint | value |
| --- | --- | --- | --- | --- | --- | --- |
| C/C(=N\CCNCC/N=C(\C)c1c(O)c2ccccc2oc1=O)c1c(O)c2ccccc2oc1=O | Aspergillus glaucus | microbial growth, broth dilution |  | 48 h | MIC | 31.2 µg/mL |
| CN1CCN(c2ncc(-c3ccc4nncc(Nc5cnccn5)c4c3)cn2)CC1 | Leishmania major | parasite growth |  | intracellular, amastigote | EC50 | > 5 µM |
| C[C@@H]1[C@H](O)[C@@H](C)/C=C/C=C/C=C/C=C/C=C/C=C/C=C/[C@H](O[C@@H]2O[C@H](C)[C@@H](O)[C@H](N)[C@@H]2O)C[C@@H]2O[C@](O)(C[C@@H](O)C[C@@H](O)[C@H](O)CC[C@@H](O)C[C@@H](O)CC(=O)O[C@H]1C)C[C@H](O)[C@H]2C(=O)O | Aspergillus fumigatus | microbial growth, broth dilution | AF293 | 48 h | MIC | 0.5 µg/mL |
| CNC(=S)NN=Cc1ccc(OC)c(OC)c1 | Leishmania major | parasite growth | J774.A1 | 72 h, intracellular, amastigote | IC50 | 60 µM |
| CC1(C)S[C@@H]2[C@H](NC(=O)[C@H](N)c3ccccc3)C(=O)N2[C@H]1C(=O)O | Enterococcus faecalis | microbial growth, broth dilution | ATCC19433 | 12 h | MIC | 0.5 µg/mL |
| COc1ccc(C=NNC(=S)Nc2cccnc2)cc1OC | Leishmania major | parasite growth | J774.A1 | 72 h, intracellular, amastigote | IC50 | 886 µM |
| C/C(=N\NC(=O)/N=C(\C)c1c(O)c2ccccc2oc1=O)c1c(O)c2ccccc2oc1=O | Aspergillus glaucus | microbial growth, broth dilution |  | 48 h | MIC | 125 µg/mL |
| C[C@@H]1[C@H](O)[C@@H](C)/C=C/C=C/C=C/C=C/C=C/C=C/C=C/[C@H](O[C@@H]2O[C@H](C)[C@@H](O)[C@H](N)[C@@H]2O)C[C@@H]2O[C@](O)(C[C@@H](O)C[C@@H](O)[C@H](O)CC[C@@H](O)C[C@@H](O)CC(=O)O[C@H]1C)C[C@H](O)[C@H]2C(=O)O | Leishmania major | parasite growth | J774.A1 | 72 h, intracellular, amastigote | IC50 | 17.5 µM |
| CN1CCN(c2ccc(-c3ccc4nncc(Nc5ncccn5)c4c3)cc2)CC1 | Leishmania major | parasite growth |  | intracellular, amastigote | EC50 | > 2.5 µM |
| CN[C@H](CC(C)C)C(=O)N[C@H]1C(=O)N[C@@H](CC(N)=O)C(=O)N[C@H]2C(=O)N[C@H]3C(=O)N[C@H](C(=O)N[C@H](C(=O)O)c4cc(O)cc(O)c4-c4cc3ccc4O)[C@H](O)c3ccc(c(Cl)c3)Oc3cc2cc(c3O[C@@H]2O[C@H](CO)[C@@H](O)[C@H](O)[C@H]2O[C@H]2C[C@](C)(N)[C@H](O)[C@H](C)O2)Oc2ccc(cc2Cl)[C@H]1O | Enterococcus faecalis | microbial growth, broth dilution |  | clinical isolate | MIC50 | 2 µg/mL (≈ 1.38 µM) |
| C/C(=N\CCNCCNCC/N=C(\C)c1c(O)c2ccccc2oc1=O)c1c(O)c2ccccc2oc1=O | Aspergillus glaucus | microbial growth, broth dilution |  | 48 h | MIC | 125 µg/mL |
| CN1CCCN(c2ncc(-c3ccc4nncc(Nc5cnccn5)c4c3)cn2)CC1 | Leishmania major | parasite growth |  | intracellular, amastigote | EC50 | > 24 µM |
| CC1(C)S[C@@H]2[C@H](NC(=O)[C@H](N)c3ccccc3)C(=O)N2[C@H]1C(=O)O | Enterococcus faecalis | microbial growth |  | clinical isolate | MIC90 | > 128 µg/mL |
| CNC(=S)NN=Cc1ccc(C)cc1 | Leishmania major | parasite growth | J774.A1 | 72 h, intracellular, amastigote | IC50 | 1110 µM |
| Cc1c2c(nn1C)CSCc1cc(n(C)n1)CSc1cc(c3ccccc3c1)OCCCc1c(C(=O)O)n(C)c3c-2c(Cl)ccc13 | Enterococcus faecalis | microbial growth, broth dilution |  | clinical isolate | MIC90 | 25 µM |
